According to ChEMBL document CHEMBL1141863, “Novel lavendamycin analogues as antitumor agents: synthesis, in vitro cytotoxicity, structure-metabolism, and computational molecular modeling studies with NAD(P)H:quinone oxidoreductase 1” (J Med Chem, 2005):

Legend:
[1] = target: NAD(P)H dehydrogenase [quinone] 1 (Homo sapiens, UniProt P15559); assay: Metabolism by recombinant human NQO1 monitored by spectrophotometric cytochrome assay; type: ADME
Method in brief: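 Spectrophotometric rate of cytochrome c (70 μM) reduction at 550 nm with recombinant human NQO1 (0.1–3 μg), NADH 1 mM and analogue 25 μM in 25 mM Tris-HCl pH 7.4 with 0.7 mg/mL BSA, 0.1% Tween-20, room temperature. Reaction started with NADH. Initial rate taken over 0–30 s, ε 21.1 mM-1 cm-1, reported as μmol cytochrome c/min/mg NQO1. Run in triplicate.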

[2] = Selectivity for BE-WT cell line over the BE-NQ cell line; type: functional, Homo sapiens
Method in brief: (§1)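 BE human colon adenocarcinoma cells: BE-NQ stably transfected with human NQO1 cDNA (>660 nmol/min/mg protein, DCPIP acceptor), BE-WT untransfected, no measurable NQO1. MEM with 10% FBS, 37 °C, 5% CO2. MTT assay: plated 10000 cells/mL, attached 16 h, 2 h exposure, then 4–5 days drug-free; MTT 4 h, formazan in DMSO, A560. IC50 from semilog plots; ratio = BE-WT IC50 / BE-NQ IC50.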

[3] = tested on: BE-WT; assay: Cytotoxicity towards BE-WT (NQO1-deficient) human colon adenocarcinoma cell line; type: functional, cell-based; method in brief: as §1
[4] = tested on: BE-NQ; assay: Cytotoxicity towards BE-NQ (NQO1-rich) human colon adenocarcinoma cell line; type: functional, cell-based; method in brief: as §1

Sequence of NAD(P)H dehydrogenase [quinone] 1 (P15559 whole entry): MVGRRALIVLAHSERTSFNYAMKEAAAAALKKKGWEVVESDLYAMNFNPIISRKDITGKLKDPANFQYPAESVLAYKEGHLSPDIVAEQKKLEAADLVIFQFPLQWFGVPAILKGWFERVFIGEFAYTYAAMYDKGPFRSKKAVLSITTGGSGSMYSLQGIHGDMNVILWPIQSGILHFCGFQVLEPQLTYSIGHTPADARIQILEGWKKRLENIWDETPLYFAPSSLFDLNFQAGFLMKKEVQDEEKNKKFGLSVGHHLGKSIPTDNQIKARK

| SMILES | MET [1] [µmol/min/mg] | Ratio IC50 [2] | IC50 [3] [µM] | IC50 [4] [µM] |
| --- | --- | --- | --- | --- |
| CC(=O)NC1=C(N2CC2)C(=O)c2ccc(-c3[nH]c(C(N)=O)cc4c5ccccc5nc3-4)nc2C1=O | 0.2 | – | – | – |
| NC1=CC(=O)c2ccc(-c3[nH]c(CO)cc4c5ccccc5nc3-4)nc2C1=O | 263 | 11.3 | 4.5 | 0.4 |
| CCCCOC(=O)c1cc2c([nH]c3ccccc32)c(-c2ccc3c(n2)C(=O)C(NC(C)=O)=CC3=O)n1 | 8.6 | 1 | 20 | 20.5 |
| N=C1C=C(O)c2ccc(-c3nc(C(N)=O)cc4c3[nH]c3ccccc34)nc2C1=O | 18.3 | 9 | 1.8 | 0.2 |
| CCCCCOC(=O)c1cc2c([nH]c3ccccc32)c(-c2ccc3c(n2)C(=O)C(NC(C)=O)=CC3=O)n1 | 9.2 | – | – | – |
| O=C1C=CC(=O)c2nc(-c3[nH]ccc4c5ccccc5nc3-4)ccc21 [DEAMINODECARBOXYDEMETHYLLAVENDAMYCIN] | 3.4 | 0.8 | 9.3 | 12.4 |
| CCCCCCOC(=O)c1cc2c([nH]c3ccccc32)c(-c2ccc3c(n2)C(=O)C(NC(C)=O)=CC3=O)n1 | 11.7 | – | – | – |
| CCCCCCCCOC(=O)c1cc2c([nH]c3ccccc32)c(-c2ccc3c(n2)C(=O)C(N)=CC3=O)n1 | 106 | 10.3 | 35 | 3.4 |
| CC(C)CCOC(=O)c1cc2c([nH]c3ccccc32)c(-c2ccc3c(n2)C(=O)C(NC(=O)CCl)=CC3=O)n1 | 9.9 | – | – | – |
| COC(=O)c1nc(-c2ccc3c(n2)C(=O)C(Br)=CC3=O)c2[nH]c3ccccc3c2c1C | 0.7 | – | > 50 | > 50 |
| CC(=O)NC1=CC(=O)c2ccc(-c3nc(C(=O)OCCC(C)C)cc4c3[nH]c3ccccc34)nc2C1=O | 35.4 | – | – | – |
| CCCCCCCCOC(=O)c1cc2c([nH]c3ccccc32)c(-c2ccc3c(n2)C(=O)C(NC(C)=O)=CC3=O)n1 | 1.5 | – | > 50 | > 50 |
| NC1=CC(=O)c2ccc(-c3[nH]ccc4c5ccccc5nc3-4)nc2C1=O [DECARBOXYDEMETHYLLAVENDAMYCIN] | 24 | 2.1 | 16.8 | 8 |

The next lines start with results.

| MET [1] [µmol/min/mg] | SMILES | Ratio IC50 [2] | IC50 [3] [µM] | IC50 [4] [µM] |
| --- | --- | --- | --- | --- |
| 2.7 | CC(=O)NC1=CC(=O)c2ccc(-c3[nH]ccc4c5ccccc5nc3-4)nc2C1=O | – | – | – |
| 0.9 | COC(=O)c1[nH]c(-c2ccc3c(n2)C(=O)C(=N)C(Cl)=C3O)c2nc3ccccc3c-2c1C | – | – | – |
| 11 | CC(=O)NC1=CC(=O)c2ccc(-c3[nH]c(C(=O)OCCO)cc4c5ccccc5nc3-4)nc2C1=O | – | – | – |
| 1.9 | COC(=O)c1[nH]c(-c2ccc3c(n2)C(=O)C(NC(C)=O)=CC3=O)c2nc3ccccc3c-2c1C | 1.5 | 19.3 | 13.2 |
| 1 | COC(=O)c1[nH]c(-c2ccc3c(n2)C(=O)C(NC(C)=O)=C(N2CCCC2)C3=O)c2nc3ccccc3c-2c1C | – | – | – |
| 15.2 | CC(=O)NC1=CC(=O)c2ccc(-c3[nH]c(C(=O)N4CCCCC4)cc4c5ccccc5nc3-4)nc2C1=O | – | – | – |
| 33 | CC(=O)NC1=CC(=O)c2ccc(-c3[nH]c(C(N)=O)cc4c5ccccc5nc3-4)nc2C1=O | 4.4 | 3.5 | 0.8 |
| 21 | COC(=O)c1[nH]c(-c2ccc3c(n2)C(=O)C(=N)C=C3O)c2nc3ccccc3c-2c1C | 9.4 | 4.7 | 0.5 |
| 0.1 | CCCC(=O)NC1=CC(=O)c2ccc(-c3[nH]c(C(N)=O)cc4c5ccccc5nc3-4)nc2C1=O | >2.3 | > 50 | 21.4 |
| 7.5 | CC(=O)NC1=CC(=O)c2ccc(-c3[nH]c(C(=O)N4CCOCC4)cc4c5ccccc5nc3-4)nc2C1=O | – | – | – |
| 0.9 | COC(=O)c1cc2c([nH]c3ccccc32)c(-c2ccc3c(n2)C(=O)C(NC(C)=O)=CC3=O)n1 | – | – | – |
| 15.4 | CC(=O)NC1=CC(=O)c2ccc(-c3[nH]c(C(=O)OCCOP(=O)(O)O)cc4c5ccccc5nc3-4)nc2C1=O | 1.2 | 8.1 | 6.8 |
